Calb biofilm kill = kills Candida albicans biofilms; AID 834; 85,000 compounds, 0.14% hits; inhibition, % at 6 µM; C. albicans biofilm + clotrimazole, Alamar Blue;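 active means inhibition above 20%; inactive means inhibition below 20%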;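 further: preformed 24 hr biofilms exposed to compound for 48 hr; 0% = biofilm without compound and 100% = blank killed by clotrimazole plus chlorhexidine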
HUVEC inhibit = inhibitors of human endothelial cell proliferation. HUVEC proliferation, CellTiter-Glo luminescence, 72 h; stronger effect = lower value. viability, % at 10 µM (by protocol). 86,000 compounds, 1.1% hits;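 active means viability at or below 30%; inactive means viability above 30%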;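 further: 100% = median luminescence of DMSO-only cell control wells on each plate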
H69AR inhibit = blocks growth of human H69AR lung tumor cells; H69AR lung tumor viability, ATP luminescence, 72 h; stronger effect = lower value; 85,000 compounds, 6% hits; viability, % at 10 µM;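 active means viability at or below 40%; inactive means viability above 40%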;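 further: multidrug resistant small cell line overexpressing MRP-1 efflux transporter; 100% = mean luminescence of untreated control wells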
HCT116 bCat-KO = beta-catenin-lacking colon tumor cell growth suppression; HCT116 beta-catenin knockout viability, CellTiter-Glo, 60 h; stronger effect = lower value; viability, % at 10 µM; 140,000 compounds, 1.5% hits;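 active means viability at or under a set limit, the compound median less 4 SD, cut at about 6% in these data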;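 further: 0% = Hyamine 1622 control at 20 µM and 100% = untreated cell control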
Fibroblast inh = blocks proliferation of human lung fibroblasts; LL 47 human lung fibroblast viability, ATP luminescence; stronger effect = lower value; viability, % at 10 µM; 85,000 compounds, 1.1% hits;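 active means viability at or below 50% in the single dose screen; inactive means viability above 50%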;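 further: compound exposure lasted 72 h before the ATP readout; 100% = median luminescence of untreated cell-only wells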
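Material: human LL 47 lung fibroblast cells; quantity: 1,150 cells/well; medium: IMEM plus 15% FBS; doses: 0.1% DMSO in all compound wells; timing: overnight attachment after seeding, then 72 h compound exposure at 37 °C; detection: CellTiter-Glo luminescence; measure: % viability of median cell-only signal; controls: cell-only wells, no compound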
HCT116 PTEN-null = growth suppressors of cells with PTEN tumor suppressor deletion | HCT116 PTEN-null viability, CellTiter-Glo, 60 h; stronger effect = lower value | viability, % at 10 µM | 140,000 compounds, 1.2% hits;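 active means viability at or below a set limit, 4 SD under the median of all tested compounds, cut at about 3.7% in these data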;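 further: PTEN knockout HCT116 line with beta catenin targeted HCT116 as companion control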
An asterisk follows results filed as active; / = no result shown. The full list was thinned out, with hits kept by preference.

SMILES	Calb biofilm kill	HUVEC inhibit	H69AR inhibit	HCT116 bCat-KO	Fibroblast inh	HCT116 PTEN-null
Cc1ccc(NN2C(=O)C=CC2=O)cc1	/	/	/	94	/	76
CC(/C=C/c1ccc2c(c1)OCO2)=N\NC(=O)c1cccc([N+](=O)[O-])c1	7	31	7.3*	88	28*	83
O=C(c1ccccc1)N1CCCCC(S(=O)(=O)c2ccc3ccccc3c2)C1=O (stereo not given)	3	80	101	94	96	96
CC(=O)Nc1ccc(S(=O)(=O)CCC(=O)O)cc1	9	89	106	91	94	90
CO[C@H]1C=CO[C@@]2(C)Oc3c(C)c(O)c4c(O)c(c(C=NN5CCN(C)CC5)c(O)c4c3C2=O)NC(=O)C(C)=CC=C[C@H](C)[C@H](O)[C@@H](C)[C@@H](O)[C@@H](C)[C@H](OC(C)=O)[C@@H]1C	30*	83	89	71	85	82
CC(=O)COc1ncn(-c2ccccc2)n1	12	106	99	99	100	98
Cc1ccc(-c2nc3ccccc3n3nnnc23)cc1	-2	84	41	21	82	22
COc1ccc(NC(=O)c2cccnc2SC)cc1S(=O)(=O)N1CCCCC1	/	/	/	91	/	89
O=C(CN1CCCc2ccccc21)N/N=C/c1c(O)ccc2ccccc12	/	/	/	8	/	9
C/C(=N\NS(=O)(=O)c1ccccc1)c1ccc2c(c1)OCCO2	/	/	/	98	/	101
COc1ccc(NC(=O)Cn2nnc(-c3ccccc3NC(=O)c3cccs3)n2)cc1	5	32	7.5*	62	/	50
COc1ccc(OC)c(C(=O)CSc2nnc(-c3ccc(OC)c(OC)c3)o2)c1	5	67	84	86	30*	89
COc1ccc(Cl)cc1NC(=O)C(C)N(C)Cc1ccc(C(F)(F)F)cc1 (stereo not given)	/	/	/	26	/	34
NC1=NC2(CCCCC2)N=C(Nc2ccc(Br)cc2)N1	/	/	/	22	/	18
COc1ccc(C(C(=O)NC2CCCCC2)N(C(=O)CCl)c2ccc(C)cc2)cc1 (stereo not given)	/	/	/	5.0*	/	2.2*
O=C(COC(=O)c1ccc(O)cc1)Nc1ccc(N2CCCCC2)cc1	1	99	100	109	98	110
CNC(=O)C1CC(=O)N(CCc2ccc(OC)cc2)C(=Nc2ccc(OC)cc2)S1 (stereo not given)	4	96	83	100	101	101
CC(C)c1cc(NCC2CCCO2)n2c(nc3ccccc32)c1C#N (stereo not given)	4	80	9.7*	83	95	79
CS(=O)(=O)N(CC(=O)NCc1ccncc1)Cc1ccc(Cl)cc1	11	88	98	94	97	92
Cc1ccc(CNC(=O)c2ccc(OCC3CCCO3)cc2)cc1 (stereo not given)	/	/	/	104	/	102
CC[C@H](C)C(=O)O[C@H]1C[C@@H](C)C=C2C=C[C@H](C)[C@H](CC[C@@H]3C[C@@H](O)CC(=O)O3)[C@H]21	6	17*	46	94	46*	96
Cc1ccc(-c2nn(-c3ccccc3)cc2/C=N/NC(=O)c2ccc(Br)o2)cc1	/	/	/	4.2*	/	4
CCOc1ccc(-c2nnc(SCC(=O)Nc3ccc4c(c3)c3ccccc3n4CC)n2N)cc1	/	/	/	3.9*	/	5
Cc1ccc(C(=O)NCC(=O)OCC(=O)Nc2ccccc2[N+](=O)[O-])cc1	/	/	/	98	/	101
CCOc1ccc2nc(C)cc(Nc3cccc([N+](=O)[O-])c3)c2c1	/	/	/	1.5*	/	1.5*
SMILES	Calb biofilm kill	HUVEC inhibit	H69AR inhibit	HCT116 bCat-KO	Fibroblast inh	HCT116 PTEN-null
COC(=O)/C(=C1/Oc2ccc(C)cc2S1)C(F)(F)F	/	/	/	96	/	104
O=C(CSc1nnnn1-c1ccc(Cl)cc1)N1CCc2ccccc2C1	2	104	94	94	95	109
CCC1(C)N=C(c2ccc3c(c2)OCO3)CC(c2ccccc2O)N1 (stereo not given)	1	25*	2.1*	51	54	64
CC1=CC(=C2C(=O)c3ccccc3C2=O)C=C(C)O1	4	100	49	85	86	86
COc1ccc(NC(=O)CSc2nc3c(c(=O)n2-c2ccccc2)SCC3)c(OC)c1	5	70	8.2*	83	76	94
COc1cccc(N2C(=O)CC(N3CCC(C(N)=O)(N4CCCCC4)CC3)C2=O)c1 (stereo not given)	2	97	94	95	103	92
CCOc1cccc(-c2nnc3sc(-c4ccc(C)cc4)nn23)c1	7	54	19*	/	86	/
COc1ccc(/C(N)=N/OC(=O)c2cccc([N+](=O)[O-])c2C)cc1OC	3	70	36*	59	93	56
COc1ccc(Nc2nc(N3CCCC3)c3ccccc3n2)cc1	6	7.7*	36*	1.7*	20*	1.9*
O=C(CSc1cn(CCNC(=O)c2ccccc2)c2ccccc12)NCc1ccco1	22*	74	81	76	93	83
O=C(N/N=C\c1cc(Br)cs1)C1COc2ccccc2O1 (stereo not given)	3	61	27*	31	63	37
CCCC(=O)Nc1cc(C(=O)O)ccc1S(=O)(=O)c1ccc(Cl)cc1	/	/	/	94	/	91
CCCc1cc(C(=O)NNC(=S)NC(C)c2ccccc2)cs1 (stereo not given)	/	/	/	100	/	87
CCCCN(C)S(=O)(=O)c1ccc(C(=O)Nc2nnc(CSC)o2)cc1	/	/	/	23	/	22
O=C(OCc1ccccc1)C1=[N+]([O-])OC(C(=O)OCc2ccccc2)C1c1c[nH]c2ccccc12 (stereo not given)	3	81	5.6*	93	88	99
COc1ccc(-c2nnnn2CCc2ccccc2)cc1	1	99	67	87	88	90
CCOC(=O)C1CCN(c2c(N(C)Cc3ccco3)c(=O)c2=O)CC1	22*	90	105	96	100	102
Cc1cc2nc(C3CCN(CC4COc5ccccc5O4)CC3)[nH]c2cc1C (stereo not given)	-3	5.9*	33*	58	91	67
COc1ccc(C2=NOC(C(=O)NCc3ccco3)C2)cc1 (stereo not given)	1	57	25*	49	81	47
Cc1cc(NC(=O)COC(=O)C(Nc2ccc(C(F)(F)F)cc2Cl)C(C)C)no1 (stereo not given)	3	13*	75	62	92	51
NC(=O)CNC(=O)[C@@H]1CC2(CC(c3ccc(Cl)cc3)=NO2)CN1C(=O)c1ccccc1 (stereo not given in full)	/	/	/	105	/	110
O=C(Cc1ccc(Cl)cc1)Nc1ccc2oc(-c3ccncc3)nc2c1	10	18*	32*	46	8.1*	76
COc1ccc(Oc2c(Cl)cnn(-c3ccc(C)cc3)c2=O)cc1	/	/	/	5.5*	/	15
Cc1cccc(Nc2nc(N3CCCCC3)nc(N3CCCCC3)n2)c1	4	93	94	53	95	58
OCCN1CCN(CCCN2c3ccccc3Sc3ccc(Cl)cc32)CC1	4	1.8*	1.5*	1.5*	28*	2.3*
